Counter-ions that a name gives are not always drawn.
Experiments:
Assay type in all cases: functional
[1] = Competitive inhibition of Cu2-amyloid beta (1 to 20) complex-induced DTBC oxidation by spectrophotometry
Outline: (§1)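 Cu(II)–Aβ complex formed just before assay by mixing stoichiometric Cu(II) and peptide at μM level in the reaction solution. Several concentrations of DTBC or THB substrate are incubated with a constant Cu(II)–Aβ concentration in 0.1 M HEPES, pH 7.4, 25 °C. Ki is obtained from Lineweaver–Burk analysis assuming competitive inhibition.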

[2] = Competitive inhibition of Cu2-amyloid beta (1 to 16) complex-induced DTBC oxidation by spectrophotometry; outline: as §1
[3] = Competitive inhibition of Cu2-amyloid beta (1 to 20) complex-induced THB oxidation by spectrophotometry; outline: as §1
[4] = Competitive inhibition of full-length Cu2-amyloid beta (1 to 40) complex-induced dopamine oxidation by Lineweaver-Burk plot analysis
Outline: (§2)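 Cu(II)–Aβ prepared fresh from stoichiometric Cu(II) and peptide at μM level. Dopamine oxidation (1.0 mM for inhibition plots; varied for Lineweaver–Burk) is catalysed by 2.0 μM Cu–Aβ1-40, 3.0 μM Cu–Aβ1-16, or 3.0 or 17.0 μM Cu–Aβ1-20, in 0.1 M HEPES pH 7.4, 25 °C. Inhibitor is titrated to give IC50. Ki comes from a 1/v vs 1/[dopamine] plot, competitive model.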

[5] = Inhibition of Cu2-amyloid beta (1 to 16) complex-induced dopamine oxidation by spectrophotometry; outline: as §2
[6] = Inhibition of Cu2-amyloid beta (1 to 40) complex-induced dopamine oxidation by spectrophotometry; outline: as §2
[7] = Inhibition of Cu2-amyloid beta (1 to 20) complex-induced dopamine oxidation by spectrophotometry; outline: as §2
[8] = Inhibition of Cu2-amyloid beta (1 to 16) complex-induced DTBC oxidation by spectrophotometry; outline: as §1
[9] = Inhibition of Cu2-amyloid beta (1 to 16) complex-induced THB oxidation by spectrophotometry; outline: as §1

`Cc1ncc(COP(=O)(O)O)c(C=O)c1O` [PYRIDOXAL PHOSPHATE ANHYDROUS] gave a Ki [1] of 0.2 mM and a Ki [2] of 0.13 mM.

With `Cc1ncc(CO)c(C=O)c1O` [PYRIDOXAL] the Ki [1] was 1.12 mM, the Ki [3] was 2.8 mM and the Ki [2] was 0.67 mM.

Compound `Cc1ncc(CO)c(CN)c1O` [PYRIDOXAMINE] has a Ki [4] of 1.42 mM, an IC50 [5] of 7 mM and an IC50 [6] of 7 mM. It also gave an IC50 [7] of 7 mM and a Ki [7] of 1.4 mM.

Work on `Cc1ncc(CO)c(CO)c1O` [PYRIDOXINE HYDROCHLORIDE] yielded a Ki [8] of 5.05 mM, a Ki [5] of 5.56 mM and a Ki [9] of 8.67 mM. The Ki [7] was 8.29 mM.

— ChEMBL document CHEMBL1909634, “Vitamin B6s inhibit oxidative stress caused by Alzheimer's disease-related Cu(II)-β-amyloid complexes-cooperative action of phospho-moiety” (Bioorg Med Chem Lett, 2011)
